Data reported in PubChem BioAssay AID809 (SRMLSC, 2007).
Activity calls are given as the source filed them.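 The calls were made as follows: active = EC50 for reversing nicotinamide-shortened yeast lifespan at or below a set limit; inactive = EC50 above that limit.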

Test system: S. cerevisiae DeaD BB579, nicotinamide rescue growth, OD615 48 h
Assay: BB579 yeast growth restoration under nicotinamide – S. cerevisiae, yeast lifespan extension project, dose response (AID 809)
Method in brief: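 System: S. cerevisiae DeaD strain BB579 / Medium: Glucose-containing restrictive synthetic medium (CSMM-D), shifted from galactose / Schedule: 4 h pre-incubation, 48 h exposure at 30 °C / Technique: optical density at 615 nm (absorbance) / Read-out: culture growth as lifespan proxy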

For CC(=O)Oc1oc(-c2ccccc2)nc1C=Nc1ccccc1, the EC50 was 5.95 µM.

O=C(O)c1c[nH]c(=S)n1-c1ccc(F)cc1 was tested, and the EC50 was > 10 µM (inactive).

COC(=O)C1=C(N)OC2=C(C(=O)CC(C)(C)C2)C1c1cccs1 (centres undefined) showed an EC50 of 8.93 µM.

CCCCOC(=O)CSc1nc2c(c(=O)[nH]c(=O)n2C)n1C/C=C(\C)Cl was tested, and the EC50 was > 10 µM (inactive).

For O=C(/C=C/c1ccccc1)Nc1ncn[nH]1, the EC50 was > 10 µM (inactive).

With O=C(/C=C/c1ccccc1)C1C(=O)c2ccccc2C1=O the EC50 was > 10 µM (inactive).

O=[N+]([O-])c1c(C(Cl)Cl)nn(-c2ccccc2)c1N1CCCC1 was tested, and the EC50 was 7.47 µM.

CC(C)n1c(=O)c2c(O)cc(=O)oc2c2ccccc21 showed an EC50 of 0.63 µM.

O=C(CS(=O)c1ccc(C(F)(F)F)cc1[N+](=O)[O-])Oc1ccccc1 (centres undefined) gave an EC50 of 5.19 µM.

For CC[n+]1c(/C=C2\C=C(C)CC(C)(C)C2)sc2ccccc21, the EC50 was > 10 µM (inactive).

O=c1c(-c2ccc(Cl)cc2)[n+]([O-])c2ccccc2n1OCc1ccccn1 was tested, and the EC50 was > 10 µM (inactive).

With CC1C/C(=C\c2cccnc2)C(=O)/C(=C/c2cccnc2)C1 (centres undefined) the EC50 was 4.26 µM.

COc1ccc(C(CNC(=O)c2cccc(Br)c2)N2CCCC2)cc1 (centres undefined) was tested, and the EC50 was > 10 µM (inactive).

For Cc1ccc(C)c(N2CCN(S(=O)(=O)c3c(C)noc3/C=C/N(C)C)CC2)c1, the EC50 was > 10 µM (inactive).

N#C/C(=C\c1ccccc1)C(=O)N(c1ccccn1)C1CCCCC1 gave an EC50 of 6.66 µM.

O=C1CC(c2ccccc2)CC(O)=C1C=NCCN1CCOCC1 (centres undefined) gave an EC50 of 6.42 µM.

In the case of Cc1n[nH]c(=O)n1-c1cccc(C(F)(F)F)c1, the EC50 is reported as > 10 µM (inactive).

Cc1ccccc1NC(=O)c1ccccc1 was tested, and the EC50 was > 10 µM (inactive).

In the case of CCc1nnc(NC(=O)c2cccc(S(=O)(=O)N(C)c3ccccc3)c2)s1, the EC50 is reported as > 10 µM (inactive).

For c1cncc(-c2nn[nH]n2)c1, the EC50 was > 10 µM (inactive).

Cc1ccc(NC(=O)Nc2nc(-c3ccc(C)s3)cs2)cc1 was tested, and the EC50 was > 10 µM (inactive).

Work on CCOC(=O)Cc1csc(NC(=O)c2c(O)c3ccccc3n(CC(C)C)c2=O)n1 yielded an EC50 of 9.63 µM.

Work on O=C(O)c1cccc2c1C(=O)N(C1CCCCC1)C2 yielded an EC50 of 4.22 µM.

For COc1ccc(C2CC23N=C(c2ccccc2)OC3=O)cc1 (centres undefined), the EC50 was > 10 µM (inactive).

For CCN(CC)Cc1c(O)c(Cl)cc2c(C)c(C)c(=O)oc12, the EC50 was > 10 µM (inactive).

With Cc1cc(C2C(C#N)=C(N)Oc3n[nH]c(C)c32)c(C)s1 (centres undefined) the EC50 was > 10 µM (inactive).

In the case of Cc1c(NC(=O)C(=O)/C=C(\O)c2ccc(Cl)cc2)c(=O)n(-c2ccccc2)n1C, the EC50 is reported as 3.19 µM.

With CCOC(=O)C1=C(N)OC2=C(C(=O)CCC2)C1c1sccc1C (centres undefined) the EC50 was 9.37 µM.

In the case of Cc1nc(SC(C)C)[nH]c(=O)c1Cc1ccccc1, the EC50 is reported as > 10 µM (inactive).

In the case of CCNCCNC(=O)c1c(O)c2cccc3c2n(c1=O)CCC3, the EC50 is reported as 6.32 µM.

O=S(=O)(Nc1nc2ccccc2nc1Cl)c1ccc2ccccc2c1 gave an EC50 of 7.25 µM.

For CC(C)(C)C1CCc2[nH]nc(C(=O)O)c2C1 (centres undefined), the EC50 was 1.2 µM.

With CCn1c(=O)c2c(O)cc(=O)oc2c2ccccc21 the EC50 was < 0.078 µM.

With CCCCNC(=O)/C(C#N)=C/c1cccnc1 the EC50 was 9.27 µM.

In the case of CCCCCCC1C(C#N)=C(N)OC2=C1C(=O)CC(C)(C)C2 (centres undefined), the EC50 is reported as > 10 µM (inactive).

With COc1ccc2c(=O)c3c(=O)n(Cc4ccco4)c(-c4ccc(C)cc4)nc3oc2c1 the EC50 was 6.81 µM.

For O=C1C(=C(O)c2ccccc2)C(=O)c2ccccc21, the EC50 was > 10 µM (inactive).

With O=C1Nc2cc(Cl)c(Cl)cc2N(O)N1c1cc(Cl)cc(Cl)c1 the EC50 was > 10 µM (inactive).

For O=C1OC2(CCCCC2)OC(=O)C1=CNc1nc2ccccc2s1, the EC50 was > 10 µM (inactive).

In the case of CC1CCCN(c2nc3ccccc3nc2C(C#N)C(=O)OC2CCCCC2)C1 (centres undefined), the EC50 is reported as > 10 µM (inactive).

Compound CC(C)c1ccc2occ(-c3nn[nH]n3)c(=O)c2c1 has an EC50 of 6.44 µM.

COCCCNc1c2c3c(cccc3[nH]c1=O)C(=O)c1ccccc1-2 showed an EC50 of 7.85 µM.

In the case of CC(C)n1c(-c2ccccc2F)n[nH]c1=S, the EC50 is reported as > 10 µM (inactive).

CCOC(=O)c1c(C)oc2c1c(C(c1cccnc1)N1CCOCC1)c(O)c1ccccc12 (centres undefined) was tested, and the EC50 was > 10 µM (inactive).

In the case of O=S(=O)(ON(c1ccccc1)S(=O)(=O)c1ccccc1)c1ccccc1, the EC50 is reported as > 10 µM (inactive).

CCN(CCO)C(=O)C12CCC(C)(C(=O)C1)C2(C)C (centres undefined) was tested, and the EC50 was > 10 µM (inactive).

In the case of CCOC(=O)C1C(c2cccs2)NC(=O)N(C)C1(O)C(F)(F)F (centres undefined), the EC50 is reported as > 10 µM (inactive).

Work on CCOc1ccc(OCC(=O)c2c(O)c3ccccc3oc2=O)cc1 yielded an EC50 of 3.4 µM.

In the case of COC(=O)c1cc(OC)c(OC)cc1NC(=S)Nc1cccc(C(C)=O)c1, the EC50 is reported as > 10 µM (inactive).

CCOc1ccc(N=Cc2c(O)c3ccccc3oc2=O)cc1 was tested, and the EC50 was > 10 µM (inactive).

Work on Oc1ccc2ccccc2c1/C=N/c1nccs1 yielded an EC50 of 6.59 µM.

CCc1ccc(C(=O)CN2C(=O)NC(C)(CCc3ccccc3)C2=O)cc1 (centres undefined) was tested, and the EC50 was > 10 µM (inactive).

CCSc1ccccc1C(=O)n1nnc2ccccc21 gave an EC50 of 7.79 µM.

CCSc1nnc(NC(=O)CSc2nc(C)cc(C)n2)s1 was tested, and the EC50 was > 10 µM (inactive).
